Compound activity from PubChem BioAssay.
SUMO1-SIM PPI: modulators of SUMO1 protein-protein interactions, primary screen, biochemical, uHTS. inhibition, % at 20 µM. Small ubiquitin-related modifier 1 (Homo sapiens), P63165. 0.33% of 360,000 active. SUMO1 binding to a labelled peptide, TR-FRET, 1 h. AID 602429, 2012; in the data active = inhibition above about 37%
Target sequence (P63165 whole entry, looked up): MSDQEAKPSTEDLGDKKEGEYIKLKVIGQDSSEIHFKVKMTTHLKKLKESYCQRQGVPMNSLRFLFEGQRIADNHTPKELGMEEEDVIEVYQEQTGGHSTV
FAS-TE inh: FAS thioesterase domain inhibitors, primary screen, biochemical, fluorescence intensity, uHTS; AID 602261, 2012; Fatty acid synthase (Homo sapiens), P49327; recombinant FAS-TE, OMFH fluorogenic substrate, fluorescence endpoint; 0.67% of 360,000 active; inhibition, % at 15 µM;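 active = compounds whose normalised, plate-corrected inhibition of enzyme fluorescence in the single-dose primary screen is 50% or more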;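 note: 0% = DMSO with enzyme and 100% = substrate without enzyme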
Scp-1 inhibitor: Scp-1 phosphatase inhibitors, primary screen, biochemical, colorimetric, uHTS. inhibition, % at 20 µM. 0.88% of 340,000 active. Carboxy-terminal domain RNA polymerase II polypeptide A small phosphatase 1 (Homo …. AID 493091, 2011. Recombinant Scp1, phosphopeptide, malachite green phosphate absorbance;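 active = inhibition above about 50% at 20 µM, limit read from the data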;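 note: plate controls were DMSO wells with enzyme for no effect and wells lacking enzyme for full effect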
Target sequence (Q9GZU7 76-261 limits assumed): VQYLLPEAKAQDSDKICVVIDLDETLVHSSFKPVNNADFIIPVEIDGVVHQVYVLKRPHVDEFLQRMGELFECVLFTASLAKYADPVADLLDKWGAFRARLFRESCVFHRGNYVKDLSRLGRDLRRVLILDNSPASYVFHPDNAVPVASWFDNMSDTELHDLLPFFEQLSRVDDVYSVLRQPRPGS
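Material: truncated SCP-1 phosphatase (76-261aa) / Buffer or medium: 50 mM Tris acetate pH 5.5, 0.005% Tween-20, 10 mM MgCl2 / Compound dosing: one concentration, 20 µM, with 1.0% DMSO / Incubation: 45 min room-temperature reaction, 5 min colour, 30 min stabiliser / Detection: colorimetric free-phosphate detection, absorbance 630 nm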
LMPTP block: LMPTP phosphatase inhibitors, primary screen, biochemical, fluorescence intensity, uHTS | Low molecular weight phosphotyrosine protein phosphatase (Homo sapiens), P24666 | recombinant LMPTP-A, OMFP fluorogenic substrate | inhibition, % at 20 µM | 0.22% of 360,000 active | AID 651560, 2012;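 active = compounds that cut the enzyme signal by at least half of the control window in the single-dose screen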;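 note: plate controls were DMSO wells with enzyme plus substrate for no effect and substrate without enzyme for full effect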
Target sequence (P24666 whole entry, looked up): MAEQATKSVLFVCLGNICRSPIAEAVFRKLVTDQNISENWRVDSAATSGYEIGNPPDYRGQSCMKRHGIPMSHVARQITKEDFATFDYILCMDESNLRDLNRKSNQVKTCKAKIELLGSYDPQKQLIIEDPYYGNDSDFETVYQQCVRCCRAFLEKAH
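Material: LMPTP-A; amount: 0.625 nM enzyme; doses: single 20 µM dose; times: reaction 50 min, room temperature, dark; technique: fluorescence intensity of OMFP turnover product; benchmarks: no-enzyme and uninhibited controls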
STEP block: STEP phosphatase inhibitors, primary screen, biochemical, fluorescence intensity, uHTS; Tyrosine-protein phosphatase non-receptor type 5 (Homo sapiens), P54829; recombinant STEP, OMFP fluorogenic substrate; inhibition, % at 20 µM; 0.25% of 360,000 active; AID 588621, 2011;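 active = inhibition at 20 µM, scaled per plate between control wells, above about 37%, limit read from the data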;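 note: 0% = DMSO with enzyme and substrate and 100% = substrate only without enzyme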
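Also added – OMFP at 25 µM · Test system – STEP tyrosine phosphatase · Technique – FITC-channel fluorescence of OMFP product · Schedule – 20 min at room temperature, dark · Evaluation – control-normalized % inhibition with plate pattern correction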
Scp1 confirm: Scp-1 phosphatase inhibitors, retest, confirmation, biochemical, colorimetric, single concentration. shares compounds with Scp-1 inhibitor. recombinant SCP-1 catalytic domain, phosphate release, malachite green absorbance. inhibition, % at 20 µM. 61% of 2,500 active. AID 540281, 2011;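 note: plate controls were DMSO with enzyme for no effect and buffer wells lacking enzyme for full effect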
Scp-1 MG ctr: colorimetric readout interference by compounds, confirmation, artefact control for Scp-1 inhibitor project, biochemical, single concentration; Colorimetric interference counterscreen, malachite green absorbance 630 nm; 2,500 tested, under 10 active; AID 540313, 2011; shares compounds with Scp-1 inhibitor; apparent inhibition (interference), % at 20 µM;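 note: compounds added after enzyme reaction finished so only phosphate colour detection is probed; plate controls were DMSO wells with completed Scp-1 reaction for no effect and substrate wells lacking enzyme for full effect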
Scp-1 Tm shift: Scp-1 binding by thermal shift, confirmation, orthogonal assay for Scp-1 inhibitor project, biophysical, differential scanning fluorimetry | Recombinant SCP1, Sypro Orange thermal shift Tm | AID 540329, 2011 | shares compounds with Scp-1 inhibitor | thermal shift relative to vanadate control, % at 40 µM | 25% of 1,500 active;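 active = substances whose mean melting-temperature shift, as a percentage of the reference inhibitor's shift, reaches about 5.3%, limit read from the data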;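 note: 0% = Tm of DMSO wells and 100% = Tm with sodium orthovanadate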
* = called active by the depositor; / = not tested or not shown. Hits are enriched below; roughly 1.9% of the tested compounds scored in any of these assays.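 Rule for the calls, unless noted: active = inhibition of at least 30% at 20 µM; inactive = the rest.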

SMILES | SUMO1-SIM PPI | FAS-TE inh | Scp-1 inhibitor | LMPTP block | STEP block | Scp1 confirm | Scp-1 MG ctr | others
Cc1ccc(NC(=O)c2noc3c2CCc2ccccc2-3)cc1 | -3 | 17 | 56* | 1 | -1 | -16 | -15
Cc1ccc(C(=O)Oc2cccc(NC(=O)c3ccco3)c2)cc1S(=O)(=O)N1CCC(C)CC1 | 0 | 20 | 54* | 3 | 0 | -10 | -14
CC(=O)Nc1cc(NC(C)=O)cc(C(=O)N2CCCC3CCCCC32)c1 (configuration not stated) | 17 | -2 | 61* | 12 | 38 | 54* | -1 | Scp-1 Tm shift=5.7*
COc1ccccc1-c1cc2c(c3c1ccn3C)C1CCC2C1 (configuration not stated) | -8 | 8 | / | 1 | 3 | / | /
O=C(CSc1nc2[nH]ncc2c(=O)[nH]1)Nc1ccccc1F | 4 | -9 | -3 | -1 | -3 | / | /
OC1C2COC(O2)C2OC(c3ccccc3)OC12 (configuration not stated) | 4 | 4 | / | -1 | 0 | / | /
O=C(CSc1nc(-c2ccccc2)nc2ccc(F)cc12)Nc1cccc(C(=O)O)c1 | -7 | -3 | 67* | 63* | 8 | 60* | -9 | Scp-1 Tm shift=-6
CC(OC(=O)/C=C/c1ccco1)C(=O)Nc1cccc([N+](=O)[O-])c1 (configuration not stated) | -22 | 38 | 18 | 0 | 2 | / | /
N#C/C(=C\c1ccncc1)c1nc2ccccc2[nH]1 | -13 | -3 | -8 | 0 | 1 | / | /
CCCCCCN1C[C@H](n2cc(-c3ccc(F)cc3)nn2)[C@@H](O)C[C@@H]1c1ccc(Cl)cc1 | 2 | 23 | / | 3 | 2 | / | /
CC(=O)c1cccc(OC(=O)c2ccc3c(=O)n4c(nc3c2)CCC4)c1 | -6 | -4 | 68* | 0 | -1 | 12 | -10
NC(=O)C[n+]1cccc(C(=O)Nc2ccccc2)c1 | 1 | -3 | 90* | -1 | -2 | -6 | -6
COc1cc(C2CC(=O)NC3=C2C(=O)CC(C)(C)C3)ccc1O (configuration not stated) | 1 | -7 | 8 | -3 | -3 | -22 | -24
CCOC(=O)C1=C(O)/C(=C/c2ccc(CNC(=O)C(=O)Nc3ccc(C)cc3)o2)N=C1C | 20 | -4 | 69* | 28 | 3 | 2 | -17
O=C(N/N=C\c1cccnc1)c1cc(-c2ccc(Cl)s2)[nH]n1 | -9 | -10 | 62* | 34 | 8 | 53* | -18 | Scp-1 Tm shift=5
CC(C)c1ccc(/C=C2\SC(=O)N(CC(=O)NC3C=CS(=O)(=O)C3)C2=O)cc1 (configuration not stated) | -9 | -5 | 57* | 11 | 16 | 53* | -7 | Scp-1 Tm shift=-4
COc1ccc(/C=C/C(=O)NCc2ccccn2)cc1 | 1 | -7 | 0 | 0 | 1 | / | /
O=C(O)c1cccc(-n2cccc2/C=C2/SC(=O)N(CC(=O)N3CCCC3)C2=O)c1 | -1 | -3 | 67* | 1 | 23 | 54* | -20 | Scp-1 Tm shift=-8
CCC1(c2ccc(F)cc2)NC(=O)N(CC(=O)NCC(=O)Nc2cccc(C)c2C)C1=O (configuration not stated) | 2 | -2 | -3 | 0 | 0 | -15 | -11
O=C1NC(=S)SC1=Cc1ccccn1 | -12 | -2 | / | 0 | 1 | / | /
COc1ccccc1C(=O)NCCC(=O)N(C)CC(=O)Nc1ccc(N2CCOCC2)cc1 | 5 | -5 | -1 | -1 | -2 | / | /
COc1ccccc1NC(=O)Cn1c(O)c(N=NC(=O)c2ccccc2O)c2ccccc21 | -5 | -2 | 94* | 60* | 55* | 90* | 4 | Scp-1 Tm shift=3
O=C(CN1C(=O)CCSc2ccc(S(=O)(=O)N3CCOCC3)cc21)Nc1ccccc1Cl | 2 | -1 | 61* | 4 | 6 | 46* | -8 | Scp-1 Tm shift=-2
CCOC(=O)C1(C)CCCCN1C(=O)c1cccc(Cl)c1 (configuration not stated) | 2 | -8 | / | -1 | -2 | / | /
Cc1c(CCC(=O)O)c(=O)oc2cc(OCc3cccc(F)c3)ccc12 | 12 | 12 | -5 | 1 | 4 | / | /
SMILES | SUMO1-SIM PPI | FAS-TE inh | Scp-1 inhibitor | LMPTP block | STEP block | Scp1 confirm | Scp-1 MG ctr | others
Cc1ccsc1C(=O)N1CCCC(C)(C(=O)NS(=O)(=O)C2CC2)C1 (configuration not stated) | 5 | 2 | / | -1 | 1 | / | /
Cc1cc(=O)[nH]c(SCC(=O)Nc2ccc(S(N)(=O)=O)cc2)n1 | 9 | -6 | 51* | 1 | 2 | 48* | -19 | Scp-1 Tm shift=4
COc1ccccc1C(=O)Nc1c2c(nn1-c1ccc(Cl)cc1)CS(=O)(=O)C2 | -3 | -3 | 50* | 7 | 3 | 18 | -17
CC1(C)OC(=O)C(=Cc2ccc(-c3ccc(Cl)c(C(=O)O)c3)o2)C(=O)O1 | 18 | -7 | 57* | 1 | 8 | 57* | -9 | Scp-1 Tm shift=-10
C/C(N)=C(/C#N)C(=O)CSc1nc2ccccc2[nH]1 | 9 | -9 | 69* | 12 | 9 | 51* | -9 | Scp-1 Tm shift=4
CC(=O)c1ccc(NC(=O)CSc2ccsc2[N+](=O)[O-])cc1 | -1 | -12 | 72* | 12 | 2 | 64* | -13 | Scp-1 Tm shift=7.1*
COC(=O)C1=COC(OC2OC(CO)C(O)C(O)C2O)C2C1C=CC2(O)CO (configuration not stated) | 19 | -2 | 58* | 6 | 14 | 34* | -11 | Scp-1 Tm shift=-6
CC(Sc1nnc2ccccn12)C(=O)Nc1ccc2c(c1)OCO2 (configuration not stated) | 6 | -7 | 6 | 0 | -3 | / | /
CC1CC(C)CN(C(=O)CSc2ncnc3sccc23)C1 (configuration not stated) | 1 | 1 | -2 | -1 | -1 | / | /
NS(=O)(=O)c1ccc(CCNC(=O)c2ccc3nccnc3c2)cc1 | 11 | -10 | 99* | 55* | 8 | 76* | -7 | Scp-1 Tm shift=1
CC[n+]1c(/C=C/Nc2ccccc2)sc2ccccc21 | -13 | -13 | 109* | -2 | 1 | 14 | -13
C[C@H](CO)N1C[C@H](C)[C@@H](CN(C)C(=O)Nc2ccc(C(F)(F)F)cc2)Oc2ccc(NC(=O)Nc3ccccc3)cc2C1=O | 5 | 22 | 12 | 2 | -2 | / | /
